# From ChEMBL document CHEMBL1811858, “A class of oral N-[(1S,3S)-1-methyl-1,2,3,4-tetrahydro-β-carboline-3-carbonyl]- N'-(amino-acid-acyl)hydrazine: discovery, synthesis, in vitro anti-platelet aggregation/in vivo anti-thrombotic evaluation and 3D QSAR analysis” (Eur J Med Chem, 2011)
# Assays:
# [1] = Antiplatelet activity in pig platelet assessed as inhibition of arachidonic acid-induced aggregation measured for 5 mins by aggregometry (reference value: 49.62 +/- 2.90%); format: functional, cell-based; details: Sus scrofa
# [2] = Antiplatelet activity in pig platelet assessed as inhibition of platelet activating factor-induced aggregation measured for 5 mins by aggregometry (reference value: 52.30 +/- 1.78%); format: functional, cell-based; details: Sus scrofa
# [3] = Antiplatelet activity in pig platelet assessed as inhibition of ADP-induced aggregation measured for 5 mins by aggregometry (reference value: 50.16 +/- 3.65%); format: functional, cell-based; details: Sus scrofa
# Rattus norvegicus [4] = experiment: Antithrombotic activity in pentobarbital sodium anesthetized Wistar rat assessed as decrease in thrombus weight at 10 nmol/kg, po (reference value: 28.21=/-1.11 mg); format: functional
# Procedure, shortened: (§1)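 Male Wistar rats (250–300 g) received test agents orally, dissolved in NS and kept on ice; NS served as the vehicle control. After 30 min, rats were anaesthetised with pentobarbital sodium (80.0 mg/kg, i.p.). The right carotid artery and left jugular vein were exposed and joined through a polyethylene tube holding a weighed 6 cm thread. Wet thrombus weight is reported as mean ± SD in mg.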
# Rattus norvegicus [5] = experiment: Antithrombotic activity in pentobarbital sodium anesthetized Wistar rat assessed as decrease in thrombus weight at 100 nmol/kg, po (reference value: 28.21=/-1.11 mg); format: functional; procedure, shortened: as §1
# Rattus norvegicus [6] = experiment: Antithrombotic activity in po dosed Wistar rat assessed as decrease in thrombus weight; format: functional, organism-based; procedure, shortened: as §1
# Rattus norvegicus [7] = experiment: Antithrombotic activity in pentobarbital sodium anesthetized Wistar rat assessed as decrease in thrombus weight at 1 nmol/kg, po; format: functional; procedure, shortened: as §1
# Rattus norvegicus [8] = experiment: Antithrombotic activity in pentobarbital sodium anesthetized Wistar rat assessed as decrease in thrombus weight at 0.1 nmol/kg, po; format: functional; procedure, shortened: as §1
# [9] = Antiplatelet activity in pig platelet assessed as inhibition of arachidonic acid-induced aggregation at 1.7 mM measured for 5 mins by aggregometry; format: functional, Sus scrofa; parameters: scale not given: the % may be the effect or the level left
# Rattus norvegicus [10] = experiment: Antithrombotic activity in pentobarbital sodium anesthetized Wistar rat assessed as thrombus weight at 160 umol/kg, po (reference value: 28.21=/-1.11 mg); format: functional; procedure, shortened: as §1
# [11] = Antiplatelet activity in pig platelet assessed as inhibition of ADP-induced aggregation at 1.7 mM measured for 5 mins by aggregometry; format: functional, Sus scrofa; parameters: scale not given: the % may be the effect or the level left
# [12] = Antiplatelet activity in pig platelet assessed as inhibition of platelet activating factor-induced aggregation at 1.7 mM measured for 5 mins by aggregometry; format: functional, Sus scrofa; parameters: scale not given: the % may be the effect or the level left
IC50 [1] [µM],IC50 [2] [µM],IC50 [3] [µM],Structure (SMILES),Activity (Rattus norvegicus [4]) [mg],also measured
20,162,118,C[C@H](N)C(=O)NNC(=O)[C@@H]1Cc2c([nH]c3ccccc23)[C@H](C)N1,20.06,–
7.1,109,307,C[C@@H]1N[C@H](C(=O)NNC(=O)[C@@H](N)Cc2ccccc2)Cc2c1[nH]c1ccccc21,21,–
19.9,119,276,C[C@@H]1N[C@H](C(=O)NNC(=O)[C@@H](N)CO)Cc2c1[nH]c1ccccc21,19.04,–
3.4,106,321,C[C@@H]1N[C@H](C(=O)NNC(=O)[C@@H](N)CCCCN)Cc2c1[nH]c1ccccc21,18.97,–
5.2,196,117,C[C@@H]1N[C@H](C(=O)NNC(=O)[C@@H](N)CC(=O)OCc2ccccc2)Cc2c1[nH]c1ccccc21,19.65,–
21.5,111,611,C[C@@H]1N[C@H](C(=O)NN)Cc2c1[nH]c1ccccc21,–,Activity (Rattus norvegicus [5]): 21.23 mg
20.6,134,166,C[C@@H]1N[C@H](C(=O)NNC(=O)[C@@H]2CCCN2)Cc2c1[nH]c1ccccc21,20.39,–
13,12.7,152,C[C@@H]1N[C@H](C(=O)NNC(=O)[C@@H](N)Cc2ccc(O)cc2)Cc2c1[nH]c1ccccc21,20.24,–
18.5,267,598,C[C@@H]1N[C@H](C(=O)NNC(=O)[C@@H](N)CCC(N)=O)Cc2c1[nH]c1ccccc21,21.01,–
3.7,50,156,CC(C)[C@H](N)C(=O)NNC(=O)[C@@H]1Cc2c([nH]c3ccccc23)[C@H](C)N1,24.01,–
4.7,31.9,531,C[C@@H]1N[C@H](C(=O)NNC(=O)[C@@H](N)[C@@H](C)O)Cc2c1[nH]c1ccccc21,18.67,Activity (Rattus norvegicus [6]): Dose-dependent effect; Activity (Rattus norvegicus [7]): 22.77 mg; Activity (Rattus norvegicus [8]): 27.22 mg
21.7,52.9,417,CSCC[C@H](N)C(=O)NNC(=O)[C@@H]1Cc2c([nH]c3ccccc23)[C@H](C)N1,18.55,–
19.7,507,609,C[C@@H]1N[C@H](C(=O)NNC(=O)[C@@H](N)CC(N)=O)Cc2c1[nH]c1ccccc21,20.42,–
6.3,362,524,C[C@@H]1N[C@H](C(=O)NNC(=O)[C@@H](N)CCC(=O)OCc2ccccc2)Cc2c1[nH]c1ccccc21,21.36,–
4.8,7.7,94.6,C[C@@H]1N[C@H](C(=O)NNC(=O)[C@@H](N)Cc2cnc[nH]2)Cc2c1[nH]c1ccccc21,19.75,–
3.2,1.2,31.6,CC(C)C[C@H](N)C(=O)NNC(=O)[C@@H]1Cc2c([nH]c3ccccc23)[C@H](C)N1,21.06,–
2.4,1.4,51.1,CC[C@H](C)[C@H](N)C(=O)NNC(=O)[C@@H]1Cc2c([nH]c3ccccc23)[C@H](C)N1,20.62,–
20.7,348,722,C[C@@H]1N[C@H](C(=O)NNC(=O)CN)Cc2c1[nH]c1ccccc21,23.74,–
0.6,4.3,21.7,C[C@@H]1N[C@H](C(=O)NNC(=O)[C@@H](N)Cc2c[nH]c3ccccc23)Cc2c1[nH]c1ccccc21,18.87,–
–,–,–,CC(=O)Oc1ccccc1C(=O)O [ASPIRIN],–,Activity [9]: 34.5%; Activity (Rattus norvegicus [10]): 18.24 mg; Activity [11]: 31.14%; Activity [12]: 33.22%
